Source: ChEMBL document CHEMBL1151475, “Thiopurine drugs azathioprine and 6-mercaptopurine inhibit Mycobacterium paratuberculosis growth in vitro” (2008)

Assays:
Enterococcus faecalis = assay: Antituberculosis activity against Enterococcus faecalis ATCC 29212 isolated from human urine assessed as minimum drug level required for inhibition by MGIT 960 susceptibility test; assay type: functional
Mycobacterium avium [1] = assay: Antituberculosis activity against Mycobacterium avium WSLH1544 isolated from water assessed as minimum drug level required for killing within 15 days by MGIT 960 susceptibility test; assay type: functional
Mycobacterium avium [2] = assay: Antituberculosis activity against Mycobacterium avium JTC48627 isolated from bison fecal sample assessed as minimum drug level required for killing within 15 days by MGIT 960 susceptibility test; assay type: functional, Feces
[3] = test system: Mycobacterium avium subsp. paratuberculosis; assay: Antituberculosis activity against Mycobacterium paratuberculosis B213 isolated from bovine assessed as minimum drug level required for inhibition by MGIT 960 susceptibility test; assay type: functional
Method in brief: (§1)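 10^5 to 10^6 CFU from single-cell suspensions inoculated in duplicate into MGIT ParaTB medium with supplement and egg yolk. Drugs were at final 0.5–64.0 μg/ml, with 128.0 μg/ml added for some strains. Tubes were incubated at 37°C in MGIT 960. Inhibition is the lowest concentration giving a time to detection longer than a drug-free 1:100 inoculum control. Killing is no positive signal through 56 days.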

[4] = test system: Mycobacterium avium subsp. paratuberculosis; assay: Antituberculosis activity against Mycobacterium paratuberculosis B213 isolated from bovine assessed as minimum drug level required for killing after 56 days by MGIT 960 susceptibility test; assay type: functional; method in brief: as §1
[5] = test system: Mycobacterium avium subsp. paratuberculosis; assay: Antituberculosis activity against Mycobacterium paratuberculosis B244 isolated from bovine assessed as minimum drug level required for inhibition by MGIT 960 susceptibility test; assay type: functional; method in brief: as §1
[6] = test system: Mycobacterium avium subsp. paratuberculosis; assay: Antituberculosis activity against Mycobacterium paratuberculosis UCF-7 isolated from Crohn's disease patient assessed as minimum drug level required for killing after 56 days by MGIT 960 susceptibility test; assay type: functional; method in brief: as §1
Mycobacterium avium [7] = assay: Antituberculosis activity against Mycobacterium avium JTC48627 isolated from bison fecal sample assessed as minimum drug level required for inhibition by MGIT 960 susceptibility test; assay type: functional, Feces; method in brief: as §1
Mycobacterium avium [8] = assay: Antituberculosis activity against Mycobacterium avium 104 isolated from AIDS patient assessed as minimum drug level required for killing within 15 days by MGIT 960 susceptibility test; assay type: functional
[9] = test system: Mycobacterium avium subsp. paratuberculosis; assay: Antituberculosis activity against Mycobacterium paratuberculosis UCF-7 isolated from Crohn's disease patient assessed as colony counts at 4 ug after 12 days by MGIT 960 susceptibility test; assay type: functional
Mycobacterium avium [10] = assay: Antituberculosis activity against Mycobacterium avium EPA3 isolated from water assessed as minimum drug level required for killing within 15 days by MGIT 960 susceptibility test; assay type: functional
[11] = test system: Mycolicibacterium smegmatis; assay: Antituberculosis activity against Mycobacterium smegmatis ATCC 14468 assessed as minimum drug level required for inhibition by MGIT 960 susceptibility test; assay type: functional
Method in brief: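 MGIT ParaTB tubes were supplemented with egg yolk and inoculated in duplicate with 10^5 to 10^6 CFU from single-cell suspensions. Thiopurines were dissolved in 0.05 M NaOH in 10 mM PBS and tested at final 0.5 to 64.0 μg/ml, with 128.0 μg/ml added for some strains. Tubes ran at 37°C in the MGIT 960. The value is the lowest concentration giving a time-to-detection longer than a drug-free 1:100 inoculum control.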

[12] = test system: Mycobacterium avium subsp. paratuberculosis; assay: Antituberculosis activity against Mycobacterium paratuberculosis UCF-8 isolated from Crohn's disease patient assessed as minimum drug level required for inhibition by MGIT 960 susceptibility test; assay type: functional; method in brief: as §1
[13] = test system: Mycobacterium avium subsp. paratuberculosis; assay: Antituberculosis activity against Mycobacterium paratuberculosis ATCC 19698 isolated from bovine assessed as minimum drug level resulting in no detectable growth at 10^6 CFU of inoculum after 56 days by MGIT 960 susceptibility test; assay type: functional
Method in brief: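 M. paratuberculosis ATCC 19698 at 10^6 CFU per MGIT ParaTB tube in duplicate, drugs at final 1.0–64.0 μg/ml, 37°C in MGIT 960. Inhibition is the lowest concentration whose time to detection exceeds the 1:100 diluted-inoculum solvent control. No detectable growth means the tube never signals positive through 56 days.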

Work on `Sc1ncnc2nc[nH]c12` [MERCAPTOPURINE ANHYDROUS] yielded an Activity (Enterococcus faecalis) greater than 128 µg/mL, an Activity (Mycobacterium avium [1]) greater than 64 µg/mL and an Activity (Mycobacterium avium [2]) greater than 64 µg/mL. For the same compound, the Activity [3] was 4 µg/mL, the Activity [4] was greater than 32 µg/mL and the Activity [5] was 4 µg/mL. It also gave an Activity [6] of 8 µg/mL, an Activity (Mycobacterium avium [7]) of 32 µg/mL and an Activity (Mycobacterium avium [8]) greater than 64 µg/mL. For the same compound, the log10CFU/ml [9] was 3.19, the Activity (Mycobacterium avium [10]) was greater than 64 µg/mL and the Activity [11] was greater than 128 µg/mL. For the same compound, the Activity [12] was less than 1 µg/mL and the Activity [13] was 32 µg/mL.
